ChEMBL document CHEMBL2046300, “A laccase-catalysed one-pot synthesis of aminonaphthoquinones and their anticancer activity” (2012)

Tests used:
Format in all cases: functional
[1] = test system: TK-10; test: Antiproliferative activity against human TK10 cells after 48 hrs by SRB assay; conditions: TK-10, 48 h; for CC50: read-out: LC50 (the source's name)
How it was run: (§1)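 Cells kept as monolayers in RPMI with 5% FBS, 2 mM L-glutamine and 50 μg/mL gentamicin (37 °C, 5% CO2), used at passages 3–19. They were plated at 7–10 000 cells/well for 24 h, with a T0 plate TCA-fixed at drug addition. Compounds in DMSO, diluted in medium, at 5 concentrations (0.01–100 μM) for 48 h, duplicate. SRB read at 540 nm; net % growth gave GI50, TGI, LC50.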

[2] = test system: UACC-62; test: Antiproliferative activity against human UACC62 cells after 48 hrs by SRB assay; conditions: UACC-62, 48 h; for CC50: read-out: LC50 (the source's name); how it was run: as §1
[3] = test system: MCF7; test: Antiproliferative activity against human MCF7 cells after 48 hrs by SRB assay; conditions: MCF7, 48 h; for CC50: read-out: LC50 (the source's name); how it was run: as §1
[4] = test system: HeLa; test: Antiproliferative activity against human HeLa cells after 48 hrs by SRB assay; conditions: for CC50: read-out: LC50 (the source's name)

Compound	GI50 [1]	TGI [1]	CC50 [1]	GI50 [2]	TGI [2]	CC50 [2]	GI50 [3]	TGI [3]	CC50 [3]	GI50 [4]	TGI [4]	CC50 [4]
O=C(O)C1=C(Nc2ccc(F)cc2)C(=O)c2ccccc2C1=O	46.6 µM	> 100 µM	> 100 µM	7.54 µM	35 µM	72.1 µM	38.1 µM	98.9 µM	> 100 µM	36.2 µM	67.3 µM	98.4 µM
O=C(O)C1=C(Nc2ccc(Cl)cc2F)C(=O)c2ccccc2C1=O	13.4 µM	93.3 µM	> 100 µM	4.17 µM	7.94 µM	40.4 µM	21.4 µM	54.9 µM	88.5 µM	25.2 µM	55.5 µM	85.9 µM
CC(C)c1ccc(NC2=C(C(=O)O)C(=O)c3ccccc3C2=O)cc1	8.38 µM	63.6 µM	> 100 µM	5.19 µM	10.8 µM	58.1 µM	37.7 µM	> 100 µM	> 100 µM	38.3 µM	73 µM	> 100 µM
O=C(O)C1=C(Nc2ccccc2)C(=O)c2ccccc2C1=O	74.1 µM		> 100 µM	6.66 µM	30.7 µM	73.1 µM	42.6 µM	> 100 µM	> 100 µM	49.2 µM	97.2 µM	> 100 µM
COc1cc([C@@H]2c3cc4c(cc3[C@@H](O[C@@H]3O[C@@H]5CO[C@@H](C)O[C@H]5[C@H](O)[C@H]3O)[C@H]3COC(=O)[C@H]23)OCO4)cc(OC)c1O [ETOPOSIDE]	7.19 µM	49.7 µM	> 100 µM	0.89 µM	52.7 µM	> 100 µM	0.56 µM	> 100 µM	> 100 µM	3.56 µM	40.2 µM	87.5 µM
O=C(O)C1=C(Nc2cccc(Cl)c2)C(=O)c2ccccc2C1=O	35.9 µM	> 100 µM	> 100 µM	17 µM	49.1 µM	81.2 µM	43.2 µM	> 100 µM	> 100 µM	37.3 µM	70.7 µM	> 100 µM
O=C(O)C1=C(Nc2cccc(F)c2)C(=O)c2ccccc2C1=O	24.7 µM	> 100 µM	> 100 µM	5.28 µM	13.7 µM	59.4 µM	9.08 µM	48.4 µM	91 µM	28 µM	60.3 µM	92.5 µM
O=C(O)C1=C(Nc2ccccc2F)C(=O)c2ccccc2C1=O	36.9 µM	> 100 µM	> 100 µM	5.67 µM	23.3 µM	65.4 µM	9.84 µM	50.8 µM	92.2 µM	47.5 µM	97 µM	> 100 µM
N#Cc1cccc(NC2=C(C(=O)O)C(=O)c3ccccc3C2=O)c1	23.7 µM	76.2 µM	> 100 µM	3.99 µM	7.17 µM	19.3 µM	15.1 µM	53.8 µM	92.4 µM	16 µM	49.1 µM	82.3 µM
O=C(O)C1=C(Nc2ccc(Cl)cc2)C(=O)c2ccccc2C1=O	13 µM	79 µM	> 100 µM	3.98 µM	7.83 µM	55.1 µM	17.2 µM	55.1 µM	93 µM	24.8 µM	55.4 µM	86.1 µM
O=C(O)C1=C(Nc2ccccc2Cl)C(=O)c2ccccc2C1=O	80.7 µM	> 100 µM	> 100 µM	31 µM	65.8 µM	> 100 µM	63.5 µM	> 100 µM	> 100 µM	28 µM	60.3 µM	90.2 µM
O=C(O)C1=C(Nc2ccc(CCO)cc2)C(=O)c2ccccc2C1=O	91.1 µM	> 100 µM	> 100 µM	7.17 µM	35.3 µM	72 µM	54.9 µM	> 100 µM	> 100 µM	72.5 µM	> 100 µM	> 100 µM
